pIC50: −log10 of the molar value. Bounds are passed on as bounds.

Type in all cases: functional, cell-based
In one assay the test system is HaCaT. Briefly: Cytotoxicity against human HaCaT cells after 72 hrs by MTT assay. In a few lines:
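HaCaT keratinocytes were seeded at 25 000 cells/mL in DMEM with 10% FCS, and after 5 h the medium was switched to reduced-serum DMEM. Serial dilutions from 0.25 to 100 µM were added on days 1, 2 and 3. Cells were incubated at 37 °C in 10% CO2 for 72 h, and viability was read by MTT on day 4. Each concentration ran in triplicate wells, and each experiment was repeated at least three times.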

Assay [1] concerns B16. The assay can be described thus: Cytotoxicity against mouse B16 cells after 72 hrs by MTT assay. As to conditions: B16, 72 h. In a few lines: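 B16 melanoma cells were seeded at 15 000 cells/mL in RPMI 1640 with 5% FCS, and after 5 h the medium was switched to RPMI with 1% FCS. Serial dilutions from 0.25 to 100 µM were added on days 1, 2 and 3. Cells were incubated at 37 °C in 10% CO2 for 72 h, and viability was read by MTT on day 4. Each concentration ran in triplicate wells, and each experiment was repeated at least three times.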

For assay [2], the system named is B16. Briefly: Cytotoxicity against mouse B16 cells after 48 hrs by MTT assay. As to conditions: B16, 48 h. In a few lines: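 Mouse B16 melanoma cells were seeded at 30 000 cells/mL in RPMI 1640 with 10% FCS on day 0. Compound dilutions were added on day 1. Cells were incubated at 37 °C under 10% CO2, and growth and viability were read by MTT after 48 h. IC50 was derived from at least three independent experiments, with three wells per concentration.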

The pIC50 is the negative decadic logarithm of the IC50, by convention in mol/L. Low readings indicate a high IC50, high ones a low IC50. For `COC(=O)c1c(Oc2c(C)c(Cl)c(OC)c(Cl)c2O)cc(OC)c(Cl)c1C` [BUELLIN], the pIC50 with HaCaT is below 5.00; in the assay with B16 [1] it was 6.60.
Regarding `COc1c(Cl)c(C)c2c(c1Cl)OC(=O)c1c(cc(O)c(Cl)c1C)O2` [DECHLORODEPLOICIN], the pIC50 in the assay with HaCaT was 5.37; with B16 [1], 5.77.
As to `COc1c(Cl)c(C)c2c(c1Cl)OC(=O)c1c(C)c(Cl)c(O)c(Cl)c1O2` [DIPLOICIN], the pIC50 is below 5.00 with HaCaT and 5.40 in the assay with B16 [1].
Regarding `COc1cc([C@@H]2c3cc4c(cc3[C@@H](O[C@@H]3O[C@@H]5CO[C@@H](C)O[C@H]5[C@H](O)[C@H]3O)[C@H]3COC(=O)[C@H]23)OCO4)cc(OC)c1O` [ETOPOSIDE], the values for the pIC50 in the assay with HaCaT and in the assay on B16 [1] were 6.26 and 6.55, respectively.
Regarding `COc1cc2c(c(C)c1Cl)Oc1cc(OC)c(Cl)c(C)c1C(=O)O2` [SCENSIDIN], the values for the negative-log IC50 (pIC50) with HaCaT and in the assay on B16 [1] were 5.21 and 6.40, respectively.
As to `COC(=O)[C@@]12Oc3ccc(-c4ccc5c(c4O)C(=O)C4=C(O)C[C@H](C)[C@H](O)[C@]4(C(=O)OC)O5)c(O)c3C(=O)C1=C(O)C[C@H](C)[C@@H]2O` [SECALONIC ACID B], the values for the pIC50 in the assay with HaCaT and in the assay with B16 [2] were below 5.00 and 5.55, respectively.
`COC(=O)[C@@]12Oc3ccc(-c4ccc5c(c4O)C(O)C4=C(O)C[C@H](C)[C@@H](O)[C@]4(C(=O)OC)O5)c(O)c3C(=O)C1=C(O)C[C@H](C)[C@H]2O` (some centres undefined) [SECALONIC ACID D]: the pIC50 in the assay with HaCaT is 5.43; in the assay on B16 [2], 6.55.

These data come from ChEMBL document CHEMBL1153742, “Cytotoxic constituents of the lichen Diploicia canescens” (J Nat Prod, 2009).
